The whole screen tested about 330,000 compounds, of which about 55 (0.02%) were called active. Shown is part of a subset that was picked to be rich in actives. Values without a mark were called inactive.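 How the source made its calls: active means highest replicate inhibition of at least 40%; inactive means the rest.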

In general, inhibition refers to the relative decrease from the control value, in per cent.

This assay has as its target Golgi-associated PDZ and coiled-coil motif-containing protein (Homo sapiens) (UniProt Q9HD26). As to the kind of experiment: CAL PDZ peptide-binding inhibitors, primary screen, biochemical, fluorescence polarization, Cer-tagged CAL PDZ, HTS (AID 504414).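 Further: plate controls were DMSO neutral control wells for no effect and unlabeled competitor peptide control wells for full effect.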 Particulars: purified CAL PDZ, TMR-peptide fluorescence polarization, 1 h; at 20 µM; stronger effect = higher value. In a few lines:
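Control set: unlabelled peptide and DMSO controls / Material: purified CerCALP PDZ construct / Timing: 1 h incubation at room temperature before polarization reading / Doses: 20 µM, one dose / Detection: fluorescence polarization (mP)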
For `Cc1ccc(NC(=O)CN2C(=O)NC(C)(c3ccc(Cl)cc3)C2=O)c(Br)c1` (stereo not drawn), the inhibition is -4.23%.

As for `COc1ccc(N2CCN(C(=O)c3ccc(N4CCCCS4(=O)=O)cc3)CC2)cc1`, the inhibition was -1.77%.

Take `C=CCN1C(=O)C(O)(CC(=O)c2ccccn2)c2ccccc21` (stereo not drawn): the inhibition is 0.0287%.

For the molecule `O=C1CS(=O)CN1c1ccc(Oc2ccccc2)cc1` (stereo not drawn), the inhibition was -2.68%.

For the molecule `CN(C)S(=O)(=O)Oc1ccccc1C(=O)Nc1ccccc1Cl`, the inhibition is -2.53%.

Take `CC(C)NC(=O)COCc1cc(-c2ccc3c(c2)OCO3)on1`: the inhibition was 0.0991%.

Consider `Cc1ccc(C(=O)NNC(=O)OC(C)(C)C)c(Cl)c1`, for which the inhibition is -1.58%.

Regarding `CC(=O)C1=C(C)NC2=C(C(=O)CC(C)(C)C2)C1C` (stereo not drawn), the inhibition was -0.554%.

Take `O=C(O)c1ccc(-n2nc(-c3ccccc3)c3ccccc3c2=O)cc1`: the inhibition is -0.73%.

For the molecule `Cc1cccc(C(=O)OCC(=O)NC(C)C2CC3CCC2C3)c1O` (stereo not drawn), the inhibition was 1.53%.

For the molecule `CCCc1nc2scc(-c3ccc(C)cc3)c2c(=O)n1N`, the inhibition was -1.81%.

`CC(C)(C)c1cc(=O)n2c(nc3ccccc32)[nH]1`: the inhibition is -2.22%.

On to `COc1ccc(CNC(=O)CSc2n[nH]c(N)n2)cc1OC`, for which the inhibition is -2.17%.

Regarding `O=c1c2ccccc2cnn1Cc1n[nH]c(=S)n1-c1ccccc1F`, the inhibition is 0.871%.

With `CCCCCc1nnc(NC(=O)c2ccc(=O)n(C)n2)s1`, the inhibition is 176% (active).

With `Cc1ccccc1N1C(=O)C2ON(c3ccccc3)C(c3ccncc3)C2C1=O` (stereo not drawn), the inhibition was -1.2%.

In the case of `CCCn1c(N)c(N(CCOC)C(=O)C2CCCC2)c(=O)[nH]c1=O`, the inhibition is -0.787%.

For the molecule `COc1ccc(-n2c(O)c(C=NCC(c3ccco3)N3CCCC3)c3ccccc3c2=O)cc1OC` (stereo not drawn), the inhibition is -2.24%.

As to `Cn1c(=O)c2c(nc(N3CCOCC3)n2CCNC2=NCCC2)n(C)c1=O`, the inhibition is 0.616%.

As to `CCOCCCNC(=O)C(NC(=O)CNC(=O)c1ccccc1)c1ccc(OC)cc1` (stereo not drawn), the inhibition was -0.316%.

`Cc1ccccc1CNC(=O)CCC(=O)N1Cc2ccccc2Oc2ncccc21`: the inhibition was -3.11%.

Turning to `COc1cc(C2C3C(=O)N(c4ccccc4)C(=O)C3ON2c2ccccc2)ccc1O` (stereo not drawn), the inhibition was -0.569%.

For `CSCC[C@H](NC(=O)NCc1cccs1)C(=O)O`, the inhibition was 1.04%.

On to `Cc1cccc(N2Cc3ccccc3C2=NC(=O)c2ccc(Cl)nc2)c1`, for which the inhibition is -3%.

On to `Cc1nc(C)c2c(c1C(F)(F)F)-c1ccccc1C2(F)F`, for which the inhibition was -1.33%.

Turning to `CC(C)=CCCC1(C)C=Cc2c(ccc3c2[nH]c2cc(O)c(C)cc23)O1` (stereo not drawn), the inhibition is 0.0711%.

As for `CCCCCCCCCCOC(=O)C[N+](C)(C)CC1CCCCC1O` (stereo not drawn), the inhibition is -1.83%.

Regarding `CCC(C)Sc1nc2c(cnn2-c2ccc(F)cc2)c(=O)[nH]1` (stereo not drawn), the inhibition was -0.979%.

Regarding `CCn1c(SCCC(C)C)nnc1-c1c[nH]c2ccccc12`, the inhibition is 0.439%.

With `COc1ccc(-n2nc(C(=O)NCC(=O)N3CCC(C(N)=O)CC3)c3ccccc3c2=O)cc1OC`, the inhibition was 0.6%.

As for `O=C(NCc1ccc2c(c1)OCO2)c1cc([N+](=O)[O-])ccc1N1CCOCC1`, the inhibition was -1.53%.

Turning to `CCc1ccc(OCC(=O)OC(C)C(=O)NC2CC2)cc1` (stereo not drawn), the inhibition is -0.543%.

On to `CN(CCO)S(=O)(=O)c1ccc2c(c1)C(=O)c1cc(S(=O)(=O)N(C)CCO)ccc1-2`, for which the inhibition was -0.349%.

`Cc1cccc(NC(=O)c2ccc(OCC(=O)NCc3ccccc3)cc2)c1C`: the inhibition was 0.0994%.

Take `C=CCOC(=O)N1CCC2CC1c1cc(-c3ccc(OC)cc3)ccc12` (stereo not drawn): the inhibition was -0.353%.

As for `COc1c(C)cc(C(=O)C2CCCN(S(=O)(=O)c3c(C)noc3C)C2)cc1C` (stereo not drawn), the inhibition is -2.46%.

With `COc1ccc(N(CC(=O)N2CCOCC2)S(=O)(=O)c2ccccc2)cc1Cl`, the inhibition was -0.969%.

Turning to `Cc1ccc(S(=O)(=O)N(CC(O)CN2C(=O)NC(C)(C)C2=O)c2cccc([N+](=O)[O-])c2)cc1` (stereo not drawn), the inhibition is -1.82%.

Consider `Cc1cc(C)n(CC(C)NCc2c(C(=O)N3CCOCC3)nc3c(C)cccn23)n1` (stereo not drawn), for which the inhibition is 0.659%.

For the molecule `COc1cccc2c(C)c(C(=O)O)[nH]c12`, the inhibition is -0.62%.

Turning to `COc1ccc(Cl)cc1S(=O)(=O)N1CCC(O)(c2ccc(Cl)cc2)CC1`, the inhibition was 0.846%.

Take `CCN(CC)S(=O)(=O)c1cccc(-c2n[nH]c(=S)n2/N=C/c2ccc(C(=O)OC)cc2)c1`: the inhibition is -1.46%.

For the molecule `O=C(O)C1C2C=CC(O2)C1C(=O)Nc1ccccn1` (stereo not drawn), the inhibition is 0.325%.

For `CC(=O)CCS(=O)(=O)c1ccc(C)c(C)c1`, the inhibition was 0.503%.

In the case of `CCOC(=O)C1Sc2[nH]c(=O)sc2C(c2ccc(Cl)cc2)C1C(=O)OCC` (stereo not drawn), the inhibition is 0.946%.

Take `CC(C)NC(=O)Nc1cccc2c1O[C@H](CN(C)S(=O)(=O)c1cccs1)[C@@H](C)CN([C@H](C)CO)C2=O`: the inhibition was -1.8%.

On to `CCCCc1nnc(NC(=O)CSc2nc(N)cc(=O)[nH]2)s1`, for which the inhibition is 0.237%.

In the case of `Cc1ccoc1C(=O)Nc1cccc(Oc2ccccc2)c1`, the inhibition is -1.61%.

For the molecule `COc1ccccc1-n1ccnc(SCC(=O)NC2CCCCC2)c1=O`, the inhibition was -0.307%.

Consider `Cc1cc(C)c(C#N)c(Nc2cccc(Br)c2)n1`, for which the inhibition is -0.811%.

Turning to `O=C(Cc1ccc(NC(=O)C2CCCN(C(=O)CCc3ccccc3)C2)cc1)Nc1ccc(C(=O)N2CCOCC2)cc1` (stereo not drawn), the inhibition was -1.16%.

Take `COCCNC(=O)/C(C#N)=C/c1nc(N(C)C)n(-c2ccc(F)cc2)c1Cl`: the inhibition is -6.48%.

For `C=C(C)CNC(=O)c1ccc(OC2CCN(C(=O)COC)CC2)cc1`, the inhibition was -0.166%.

Consider `Cc1ccc(CNC(=O)C(=O)c2cn(CC(=O)N3CCOCC3)c3ccccc23)cc1`, for which the inhibition was -0.774%.

In the case of `COc1ccccc1C(=O)NCCC(=O)NC1=NCCS1`, the inhibition was 0.112%.

As for `Cc1nc(-c2ccccc2)sc1-c1nnc(C2CC2)o1`, the inhibition was -0.361%.

`O=C(NCCCN1CCCC1=O)c1cccc(S(=O)(=O)NCc2ccccc2)c1`: the inhibition was -2.23%.

In the case of `Cc1onc(-c2c(F)cccc2Cl)c1C(=O)N(C)CC(=O)Nc1cccc(F)c1`, the inhibition was -1.86%.

Consider `COc1ccc(CCN(C)C(=O)C23CC4CC(CC(Cl)(C4)C2)C3)cc1OC`, for which the inhibition is -1.39%.

As to `CCOc1ccccc1-n1c(SCC(=O)N2CCCC2)nnc1-c1ccoc1C`, the inhibition was -1.83%.

In the case of `Cc1c(C(=O)N2CCCC2)c(S(=O)(=O)NCC(C)c2ccccc2)c(C)n1C` (stereo not drawn), the inhibition is -2.4%.

On to `CCCCCCCCNS(=O)(=O)CCNC1CCCCC1`, for which the inhibition is -1.06%.

As to `COc1ccc(/C=C/C(=O)NC(=S)N2CCCC(C(N)=O)C2)cc1` (stereo not drawn), the inhibition is -0.891%.

As to `CC1CCCCC1NC(=O)CCS(=O)(=O)c1ccc2c(c1)NC(=O)CO2` (stereo not drawn), the inhibition is -0.536%.

Regarding `CCc1ccc(C(=O)C(C)OC(=O)CN2C(=O)NC3(CCCC3)C2=O)cc1` (stereo not drawn), the inhibition is -0.0354%.

Take `CN1/C(=c2/s/c(=C3/C(=O)N(c4ccccc4)NC3=Nc3ccccc3)n(C)c2=O)C(C)(C)c2ccccc21`: the inhibition was 0.46%.

In the case of `O=C(/C=C/Nc1ccc(S(=O)(=O)Nc2cnc3ccccc3n2)cc1)c1cccnc1`, the inhibition was -1.99%.

For the molecule `CC(CN1CCCCC1)c1ccccc1` (stereo not drawn), the inhibition was -0.367%.

In the case of `COc1ccccc1CNC(=O)CNC(=O)c1cn(-c2ccccc2OC)c(=O)c2ccccc12`, the inhibition was -0.592%.

`Cc1ccc(N(CC(=O)NC2CCCCC2)C(=O)CCCC(=O)Nc2ccccn2)c(C)c1`: the inhibition was 0.671%.

On to `CC(=O)c1c(C)[nH]c(C(=O)Nc2cc(S(=O)(=O)N(C)C)ccc2C)c1C`, for which the inhibition is -0.89%.

Take `CCN(CC)CCN1C(=O)C2C(C(=O)Nc3ccc(Br)cc3)C3C=CC2(O3)C1C(=O)NC1CCCCC1` (stereo not drawn): the inhibition was 0.206%.

`O=S(=O)(NC1CCCCC1N1CCC(O)CC1)c1ccc(Cl)cc1` (stereo not drawn): the inhibition was -0.646%.

Take `CN1CCN(CC(O)COCc2ccc3c(c2)OCO3)CC1` (stereo not drawn): the inhibition was 0.909%.

For the molecule `Cc1nc(CN(C)C(=O)CC2C(=O)NCCN2Cc2ccc(F)cc2)cs1` (stereo not drawn), the inhibition is -1.72%.

Regarding `CCC1([N+](=O)[O-])COC(c2ccc(C)cc2)OC1` (stereo not drawn), the inhibition was -0.14%.

On to `CN(C)C(=O)CCc1ccc2c3c([nH]c2c1)[C@]1(C)[C@@H](C(=O)N2CCCCC2)C[C@H](CC(=O)NCCC2=CCCCC2)C(=O)N1CC3`, for which the inhibition is -0.602%.

Regarding `S=c1[nH]cc(-c2ccc(Cl)cc2)n1-c1ccccc1`, the inhibition was -1.13%.

For the molecule `COc1cc(-c2nc(S(=O)(=O)c3ccc(Cl)cc3)c(N(C)C)o2)cc(OC)c1OC`, the inhibition was -0.274%.

Regarding `Cc1ccnc(NC(=O)C2CCN(S(=O)(=O)c3c(C)c(C)cc(C)c3C)CC2)c1`, the inhibition was -2.34%.

As to `CCOC(=O)N1CCN(S(=O)(=O)N2CCCC(C(=O)NCCCN3CCC(C)CC3)C2)CC1` (stereo not drawn), the inhibition was -1.6%.

For `Nc1cc2c(cc1Br)-c1ccc(F)cc1C2=O`, the inhibition is -0.277%.

`O=c1[nH]oc(O)c1-c1ncc(C(F)(F)F)cc1Cl`: the inhibition is -0.466%.

Consider `CCCCc1nnc(NC(=O)CSc2nc(C)cc(=O)[nH]2)s1`, for which the inhibition is -0.42%.

For the molecule `CN(C)S(=O)(=O)c1ccc(N/C=C(\[N+](=O)[O-])S(=O)(=O)c2ccccc2)cc1`, the inhibition is 0.264%.

As to `COC(=O)c1sc(N2CCN(Cc3ccccc3)CC2)nc1N`, the inhibition is -1.78%.

With `NS(=O)(=O)c1ccc(CCNC(=O)c2ccc(Cl)c(S(=O)(=O)N3CCCCCC3)c2)cc1`, the inhibition was -0.205%.

On to `Cc1onc(-c2c(F)cccc2Cl)c1C(=O)OCC(=O)N1C(C)CCCC1C` (stereo not drawn), for which the inhibition was -0.828%.

(Values after PubChem BioAssay AID504414 (Broad Institute, 2011).)
